Laboratory results taken from ChEMBL document CHEMBL3352378, “Novel carbazole inhibits phospho-STAT3 through induction of protein-tyrosine phosphatase PTPN6” (J Med Chem, 2014).
Active and inactive are the calls of the source. No cut-off for these calls is given here.

Tests used:
[1] = biological target: Signal transducer and activator of transcription 3 (Homo sapiens) (UniProt P40763); test: Inhibition of STAT3 in human SUM149PT cells assessed as reduction of IL-6 induced STAT3 phosphorylation at Y705 incubated for 2 hrs prior to IL-6 challenge measured after 30 mins by Western blotting analysis; type: cell-based
Signal transducer and activator of transcription 3 (Homo sapiens), sequence (P40763 whole entry): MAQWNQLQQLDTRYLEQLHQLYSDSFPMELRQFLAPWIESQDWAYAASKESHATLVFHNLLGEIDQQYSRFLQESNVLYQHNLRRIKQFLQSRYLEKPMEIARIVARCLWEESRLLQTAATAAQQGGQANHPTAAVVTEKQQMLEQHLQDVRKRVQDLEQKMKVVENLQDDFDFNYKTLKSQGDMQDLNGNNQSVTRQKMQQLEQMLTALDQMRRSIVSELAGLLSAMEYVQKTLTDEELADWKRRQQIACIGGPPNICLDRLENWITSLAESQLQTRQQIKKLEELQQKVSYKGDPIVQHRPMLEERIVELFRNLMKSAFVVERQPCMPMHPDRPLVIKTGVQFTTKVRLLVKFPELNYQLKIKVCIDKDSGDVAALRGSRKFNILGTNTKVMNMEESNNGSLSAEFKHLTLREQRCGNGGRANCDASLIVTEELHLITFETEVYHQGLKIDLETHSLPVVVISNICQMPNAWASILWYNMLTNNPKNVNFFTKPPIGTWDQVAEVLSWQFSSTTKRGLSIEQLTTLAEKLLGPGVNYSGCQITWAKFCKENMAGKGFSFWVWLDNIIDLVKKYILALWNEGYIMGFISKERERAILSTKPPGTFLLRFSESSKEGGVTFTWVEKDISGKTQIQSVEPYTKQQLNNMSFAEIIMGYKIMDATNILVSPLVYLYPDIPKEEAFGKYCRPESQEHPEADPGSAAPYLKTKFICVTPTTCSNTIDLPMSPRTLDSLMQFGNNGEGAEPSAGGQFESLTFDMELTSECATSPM

[2] = biological target: Signal transducer and activator of transcription 3 (Homo sapiens) (UniProt P40763); test: Inhibition of STAT3 in human Hs578T cells assessed as reduction of cyclin D1 level at 0.3 to 3 uM after 24 hrs by Western blotting analysis; type: cell-based; settings: Hs-578T
In short: (§1)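 HS578T and SUM149PT cells given increasing concentrations for 24 h. Lysates immunoblotted with the indicated antibodies, β-actin as loading control.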

[3] = biological target: Tyrosine-protein phosphatase non-receptor type 6 (Homo sapiens) (UniProt P29350); test: Induction of PTPN6 in human Hs578T cells assessed as inhibition of STAT3 phosphorylation at 3 uM after 16 hrs by Western blotting analysis in presence of pervanadate; type: cell-based; settings: Hs-578T
Tyrosine-protein phosphatase non-receptor type 6 (Homo sapiens), sequence (P29350 whole entry): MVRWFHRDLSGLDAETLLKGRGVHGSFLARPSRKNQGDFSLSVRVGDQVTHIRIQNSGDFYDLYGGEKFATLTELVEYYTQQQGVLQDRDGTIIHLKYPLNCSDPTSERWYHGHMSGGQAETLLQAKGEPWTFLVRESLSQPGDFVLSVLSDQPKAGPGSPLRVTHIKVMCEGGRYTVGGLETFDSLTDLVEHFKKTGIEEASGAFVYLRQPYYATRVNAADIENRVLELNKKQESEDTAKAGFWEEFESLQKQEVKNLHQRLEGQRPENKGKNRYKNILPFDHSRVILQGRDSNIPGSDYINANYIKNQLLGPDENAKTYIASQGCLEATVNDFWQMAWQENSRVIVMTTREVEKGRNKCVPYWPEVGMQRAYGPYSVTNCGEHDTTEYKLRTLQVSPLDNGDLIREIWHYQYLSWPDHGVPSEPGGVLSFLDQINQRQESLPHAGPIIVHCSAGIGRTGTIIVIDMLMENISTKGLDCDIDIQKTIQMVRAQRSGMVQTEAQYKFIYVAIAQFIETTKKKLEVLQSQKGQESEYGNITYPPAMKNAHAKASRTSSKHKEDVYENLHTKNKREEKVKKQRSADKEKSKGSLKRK
In short: (§2)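 HS578T and SUM149PT cells treated for 16 h without or with increasing pervanadate as a phosphatase inhibitor; JAK1/2 inhibitor CP690550 run in parallel. Lysates immunoblotted for phospho-STAT3 (Y705), with β-actin as loading control.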

[4] = Drug uptake in human MDA-MB-231 cell cytoplasm at 10 uM after 1 hr by two-photon confocal microscopy; type: ADME, cell-based; settings: mda-mb-231, 1 h
In short: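 MDA-MB-231 cells grown overnight on fibronectin/[…]-coated slides, then given 10 μM compound or DMSO for 1 h. Cells washed with PBS and fixed in 4% formaldehyde. Two-photon excitation at 725 nm, emission collected through a 500–550 nm filter.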

Mus musculus [5] = test: Toxicity in athymic Balb/c nude mouse xenografted with human SUM149 cells assessed as change in body weight at 10 to 30 mg/kg, ip administered every other day for 5 days; type: organism-based; set-up: dose 10-30 mg/kg, route intraperitoneal; settings: in vivo, 120 h
In short: (§3)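 SUM149 cells (3×10^6) implanted subcutaneously in the right auxiliary region of male and female athymic nude mice (18–22 g). Groups of five, randomized; dosed ip every other day at 10 or 30 mg/kg from 1 mg/mL Cremophore 10%/PEG400 3%/PBS vehicle, vehicle control. Tumor volume by caliper (L×w×w/2); body weight, appetite, activity and lethargy monitored.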

[6] = biological target: Signal transducer and activator of transcription 3 (Homo sapiens) (UniProt P40763); test: Inhibition of STAT3 in human SUM149PT cells assessed as reduction of STAT3 phosphorylation at Y705 after 24 hrs by Western blotting analysis; type: cell-based; in short: as §1
[7] = biological target: Signal transducer and activator of transcription 3 (Homo sapiens) (UniProt P40763); test: Inhibition of STAT3 in human SUM149PT cells assessed as reduction of survivin mRNA expression at 0.3 to 1 uM after 24 hrs by RT-PCR analysis; type: cell-based
In short: (§4)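 HS578T and SUM149PT cells treated for 24 h with increasing concentrations. Transcripts measured by RT-PCR, normalized to GAPDH as loading control.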

SUM149PT = test: Cytotoxicity against human SUM149PT cells after 72 hrs by MTT assay; type: functional, cell-based
In short: (§5)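 Cells exposed to increasing concentrations for about 72 h, and viability read by MTT. EC50 fitted with CompuSyn. Two independent experiments, each in triplicate, mean ± SEM. Compound stocks 10 mM in DMSO.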

[8] = biological target: Signal transducer and activator of transcription 3 (Homo sapiens) (UniProt P40763); test: Inhibition of STAT3 in human Hs578T cells assessed as reduction of cyclin D1 mRNA expression at 0.3 to 1 uM after 24 hrs by RT-PCR analysis; type: cell-based; settings: Hs-578T; in short: as §4
[9] = biological target: Tyrosine-protein phosphatase non-receptor type 6 (Homo sapiens) (UniProt P29350); test: Induction of PTPN6 in human SUM149PT cells assessed as inhibition of STAT3 phosphorylation at 3 uM after 16 hrs by Western blotting analysis in presence of pervanadate; type: cell-based; in short: as §2
Hs-578T [10] = test: Induction of PTPN6 protein expression in human Hs578T cells transfected with PTPN6-siRNA after 24 hrs by Western blotting analysis; type: functional, cell-based
In short: (§6)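 HS578T cells transfected with 100 nM control or PTPN6 siRNA using Lipofectamine 2000 in serum-free medium. Medium with 20% FBS added after 4 h, and cells kept 3 days. Then treated with DMSO or compound for 24 h. PTPN6 and phospho-STAT3 immunoblotted and quantified by ImageJ densitometry.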

[11] = Antitumor activity against human SUM149 cells xenografted in athymic Balb/c nude mouse assessed as PTPN6 upregulation at 30 mg/kg, ip administered every other day for 5 days measured on day 5 by Western blotting analysis; type: functional, organism-based; set-up: dose 30 mg/kg; settings: SUM149PT
In short: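 SUM149 subcutaneous xenografts in nude mice (n = 5), dosed ip every other day in Cremophore/PEG400/PBS vehicle. Tumors taken on day 5 were immunoblotted for PTPN6, STAT3 and pSTAT3, with GAPDH as control. PTPN6 quantified by densitometry with a one-tailed t test.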

Mus musculus [12] = test: Toxicity in athymic Balb/c nude mouse xenografted with human SUM149 cells assessed as decreased activity at 10 to 30 mg/kg, ip administered every other day for 5 days; type: organism-based; set-up: dose 10-30 mg/kg, route intraperitoneal; settings: in vivo, 120 h; in short: as §3
Mus musculus [13] = test: Toxicity in athymic Balb/c nude mouse xenografted with human SUM149 cells assessed as loss of appetite at 10 to 30 mg/kg, ip administered every other day for 5 days; type: organism-based; set-up: dose 10-30 mg/kg, route intraperitoneal; settings: in vivo, 120 h; in short: as §3
Hs-578T [14] = test: Induction of PTPN6 mRNA expression in human Hs578T cells after 24 hrs by RT-PCR analysis; type: functional, cell-based
In short: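 HS578T and SUM149PT cells given increasing concentrations for 24 h. PTPN6 mRNA measured by RT-PCR, with GAPDH as loading control.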

BT-549 = test: Cytotoxicity against human BT549 cells after 72 hrs by MTT assay; type: functional, cell-based; in short: as §5
Hs-578T [15] = test: Induction of PTPN6 protein expression in human Hs578T cells transfected with control-siRNA after 24 hrs by Western blotting analysis; type: functional, cell-based; in short: as §6
HCC1937 = test: Cytotoxicity against human HCC1937 cells after 72 hrs by MTT assay; type: functional, cell-based; in short: as §5
[16] = biological target: Signal transducer and activator of transcription 3 (Homo sapiens) (UniProt P40763); test: Inhibition of STAT3 in human Hs578T cells assessed as reduction of STAT3 phosphorylation at Y705 after 24 hrs by Western blotting analysis; type: cell-based; settings: Hs-578T; in short: as §1
A-431 = test: Cytotoxicity against human A431 cells after 72 hrs by MTT assay; type: functional; settings: A-431, 72 h; in short: as §5
MDA-MB-453 = test: Cytotoxicity against human MDA-MB-453 cells after 72 hrs by MTT assay; type: functional, cell-based; in short: as §5

inhibition [1]: Dose-dependent effect | inhibition [2]: Active | inhibition [3]: inactive | Drug uptake [4]: Active | inhibition [6]: Dose-dependent effect | inhibition [8]: Active | inhibition [9]: inactive | inhibition [16]: Dose-dependent effect
Structure (SMILES): Cc1c(OS(=O)(=O)c2cccc3c(N(C)C)cccc23)ccc2c1[nH]c1cc(O)ccc12
Activity (Mus musculus [5]): Non-toxic | inhibition [7]: Active | Activity (SUM149PT): Active | Activity (Hs-578T [10]): inactive | Activity [11]: Active | Activity (Mus musculus [12]): Non-toxic | Activity (Mus musculus [13]): Non-toxic | Activity (Hs-578T [14]): Dose-dependent effect | Activity (BT-549): Active | Activity (Hs-578T [15]): Active | Activity (HCC1937): Active | GI50 (A-431): 160 nM | Activity (MDA-MB-453): Active
